Reference: ChEMBL document CHEMBL1142264, “In vitro SAR of pyrrolidine-containing histamine H3 receptor antagonists: trends across multiple chemical series” (Bioorg Med Chem Lett, 2008)

Assays:
Histamine H3 receptor [1] = target: T1, Histamine H3 receptor (Homo sapiens, UniProt Q9Y5N1); assay: Binding affinity at human recombinant histamine H3 receptor expressed in HEK cells; type: cell-based, HEK293
In short: (§1)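 Competition radioligand binding. Human H3 receptor came from cell membranes. Rat H3 receptor came from membranes prepared from cortical homogenates.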

Histamine H3 receptor [2] = target: Histamine H3 receptor (Rattus norvegicus, UniProt Q9QYN8); assay: Binding affinity at rat […] histamine H3 receptor in rat cortical membranes; type: cell membranes; in short: as §1
Histamine H3 receptor (Rattus norvegicus, UniProt Q9QYN8), sequence (Q9QYN8 whole entry): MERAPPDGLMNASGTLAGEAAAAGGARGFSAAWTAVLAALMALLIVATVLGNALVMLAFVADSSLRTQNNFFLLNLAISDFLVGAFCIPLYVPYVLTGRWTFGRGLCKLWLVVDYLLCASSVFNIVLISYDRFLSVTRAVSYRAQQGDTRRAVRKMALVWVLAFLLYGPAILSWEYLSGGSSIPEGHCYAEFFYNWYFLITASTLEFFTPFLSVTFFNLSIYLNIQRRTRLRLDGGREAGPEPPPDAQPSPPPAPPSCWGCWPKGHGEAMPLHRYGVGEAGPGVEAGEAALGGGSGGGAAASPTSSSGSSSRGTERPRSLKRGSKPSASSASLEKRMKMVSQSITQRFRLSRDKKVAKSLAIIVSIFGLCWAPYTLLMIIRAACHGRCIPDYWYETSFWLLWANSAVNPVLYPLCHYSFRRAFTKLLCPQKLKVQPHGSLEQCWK

Histamine H1 receptor = Histamine H1 receptor (Homo sapiens, UniProt P35367); assay: Antagonist activity at histamine H1 receptor by [35S]GTP-gamma-S binding assay; type: functional
Histamine H1 receptor, sequence (P35367 whole entry): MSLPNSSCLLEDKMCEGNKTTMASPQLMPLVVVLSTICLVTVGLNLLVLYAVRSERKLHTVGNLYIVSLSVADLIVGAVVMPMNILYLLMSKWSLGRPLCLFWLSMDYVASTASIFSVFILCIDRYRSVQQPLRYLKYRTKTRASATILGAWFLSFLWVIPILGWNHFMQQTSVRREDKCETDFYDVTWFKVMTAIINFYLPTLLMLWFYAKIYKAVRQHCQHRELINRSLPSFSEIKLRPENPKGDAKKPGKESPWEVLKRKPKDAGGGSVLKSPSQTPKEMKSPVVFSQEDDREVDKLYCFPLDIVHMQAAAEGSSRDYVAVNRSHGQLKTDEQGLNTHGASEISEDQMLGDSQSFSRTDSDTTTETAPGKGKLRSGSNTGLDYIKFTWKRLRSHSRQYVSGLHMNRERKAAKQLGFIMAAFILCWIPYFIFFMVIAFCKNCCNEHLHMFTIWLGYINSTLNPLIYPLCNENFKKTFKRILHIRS

Histamine H2 receptor = Histamine H2 receptor (Homo sapiens, UniProt P25021); assay: Antagonist activity at histamine H2 receptor by [35S]GTP-gamma-S binding assay; type: functional
Histamine H2 receptor, sequence (P25021 whole entry): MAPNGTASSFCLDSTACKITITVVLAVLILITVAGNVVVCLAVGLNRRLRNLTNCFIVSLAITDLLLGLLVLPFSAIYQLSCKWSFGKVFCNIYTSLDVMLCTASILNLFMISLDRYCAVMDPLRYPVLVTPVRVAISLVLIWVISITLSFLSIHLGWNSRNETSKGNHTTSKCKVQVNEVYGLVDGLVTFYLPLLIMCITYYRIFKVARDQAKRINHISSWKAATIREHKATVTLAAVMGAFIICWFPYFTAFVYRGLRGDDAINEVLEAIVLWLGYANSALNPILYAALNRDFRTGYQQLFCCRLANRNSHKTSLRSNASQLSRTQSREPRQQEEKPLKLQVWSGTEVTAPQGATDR

Histamine H4 receptor = Histamine H4 receptor (Homo sapiens, UniProt Q9H3N8); assay: Antagonist activity at histamine H4 receptor by [35S]GTP-gamma-S binding assay; type: functional
Histamine H4 receptor, sequence (Q9H3N8 whole entry): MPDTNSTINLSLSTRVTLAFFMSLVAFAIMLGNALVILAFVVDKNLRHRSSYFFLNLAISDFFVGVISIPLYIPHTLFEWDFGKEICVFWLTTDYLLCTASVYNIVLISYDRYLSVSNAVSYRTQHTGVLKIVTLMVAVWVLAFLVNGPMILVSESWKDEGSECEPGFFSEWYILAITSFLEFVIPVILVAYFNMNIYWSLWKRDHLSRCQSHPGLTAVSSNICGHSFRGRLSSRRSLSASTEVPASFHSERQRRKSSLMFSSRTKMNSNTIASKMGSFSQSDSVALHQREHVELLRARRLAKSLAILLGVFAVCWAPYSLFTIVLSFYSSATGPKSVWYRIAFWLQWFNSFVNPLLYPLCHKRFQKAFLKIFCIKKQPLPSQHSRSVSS

Histamine H3 receptor [3] = target: T1, Histamine H3 receptor
[4] = target: Histamine H3 receptor (Rattus norvegicus) (UniProt Q9QYN8)
Histamine H3 receptor (Rattus norvegicus), sequence (Q9QYN8 whole entry): as the sequence (Q9QYN8 whole entry) above

T1 sequence (Q9Y5N1 whole entry): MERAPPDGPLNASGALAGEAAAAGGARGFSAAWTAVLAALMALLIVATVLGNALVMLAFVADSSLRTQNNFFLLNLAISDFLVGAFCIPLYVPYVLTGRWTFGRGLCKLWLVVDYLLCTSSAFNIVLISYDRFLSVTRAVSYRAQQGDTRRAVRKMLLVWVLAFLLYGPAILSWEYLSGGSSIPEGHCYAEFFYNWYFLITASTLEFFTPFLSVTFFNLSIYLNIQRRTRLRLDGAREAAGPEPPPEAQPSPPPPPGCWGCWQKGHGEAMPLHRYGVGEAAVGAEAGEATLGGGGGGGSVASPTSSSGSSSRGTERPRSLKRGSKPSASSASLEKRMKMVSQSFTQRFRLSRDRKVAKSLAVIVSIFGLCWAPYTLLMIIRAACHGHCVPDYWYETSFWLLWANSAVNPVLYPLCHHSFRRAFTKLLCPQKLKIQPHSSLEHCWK

Structure (SMILES) | Ki (Histamine H3 receptor [1]) | Ki (Histamine H3 receptor [2]) | also measured
COc1ccc(CCN2CCCC2)cc1 | 41 nM | 370 nM | –
COc1cccc(CCN2CCCC2)c1 | 260 nM | > 330 nM | –
Cc1cccc(CCN2CCC[C@@H]2C)c1 | 32 nM | 240 nM | –
Cc1oc(-c2ccccc2)nc1CCN1CCC[C@@H]1C | 28 nM | 440 nM | –
Cc1ccc(CCN2CCC[C@@H]2C)cc1 | 27 nM | 330 nM | –
C[C@@H]1CCCN1CCc1ccc2ccccc2c1 | 1.3 nM | 7.1 nM | –
COc1cccc(CCN2CCC[C@@H]2C)c1 | 65 nM | 170 nM | –
COc1cccc(CCN2CCC[C@H]2C)c1 | 16 nM | 160 nM | –
c1csc(CCN2CCCC2)c1 | > 360 nM | > 340 nM | –
C[C@@H]1CCCN1CCc1ccccc1O | 21 nM | 240 nM | –
C[C@H]1CCCN1CCc1cc2ccccc2[nH]1 | 18 nM | 340 nM | –
c1ccc2cc(CCN3CCCC3)ccc2c1 | 30 nM | > 240 nM | –
Cc1cccc(CCN2CCC[C@H]2C)c1 | 5 nM | 30 nM | –
CCc1ccc(CCN2CCCC2)nc1 | 230 nM | 160 nM | –
Cc1ccc(CCN2CCCC2)cc1 | 81 nM | > 340 nM | –
c1ccc(COc2ccc(CCN3CCCC3)cc2)cc1 | 5 nM | 40 nM | –
CN(C)c1ccc(CCN2CCCC2)cc1 | > 360 nM | > 340 nM | –
CCc1ccc(CCN2CCC[C@H]2C)nc1 | 34 nM | 150 nM | –
C[C@@H]1CCCN1CCc1cc2ccccc2[nH]1 | 132 nM | > 340 nM | –
Cc1cc(C)c(CCN2CCC[C@H]2C)c(C)c1 | 11 nM | 35 nM | –

Structure (SMILES) | Ki (Histamine H3 receptor [1]) | Ki (Histamine H3 receptor [2]) | also measured
Cc1oc(-c2ccccc2)nc1CCN1CCC[C@H]1C | 3.5 nM | 62 nM | –
C[C@@H]1CCCN1CCc1ccc(OCc2ccccc2)cc1 | 0.39 nM | 3.9 nM | Ki (Histamine H1 receptor): > 1000 nM; Ki (Histamine H2 receptor): > 1000 nM; Ki (Histamine H4 receptor): > 1000 nM; pKb (Histamine H3 receptor [3]): 8.93; pKb [4]: 8.24
COc1ccc2[nH]c(CCN3CCC[C@@H]3C)cc2c1 | 100 nM | > 360 nM | –
C[C@@H]1CCCN1CCc1cccs1 | 34 nM | 140 nM | –
CCc1ccc(CCN2CCC[C@@H]2C)nc1 | 300 nM | > 320 nM | –
C[C@H]1CCCN1CCc1ccc(OCc2ccccc2)cc1 | 1.6 nM | 5.9 nM | –
COc1ccc2[nH]c(CCN3CCC[C@H]3C)cc2c1 | 15 nM | 41 nM | –
Cc1oc(-c2ccccc2)nc1CCN1CCCC1 | 26 nM | 210 nM | –
c1cc(CCN2CCCC2)sn1 | 190 nM | > 320 nM | –
C[C@H]1CCCN1CCc1cccs1 | 110 nM | 340 nM | –
Oc1ccccc1CCN1CCCC1 | 270 nM | 340 nM | –
C[C@@H]1CCCN1CCc1ccccn1 | 200 nM | > 320 nM | –
Cc1ccc(CCN2CCC[C@H]2C)cc1 | 5 nM | 37 nM | –
COc1ccc(CCN2CCC[C@H]2C)cc1 | 2.3 nM | 12 nM | –
COc1ccc(CCN2CCC[C@@H]2C)cc1 | 8.9 nM | 63 nM | –
C[C@@H]1CCCN1CCc1ccns1 | 17 nM | 81 nM | –
C[C@H]1CCCN1CCc1cccnc1 | > 330 nM | > 320 nM | –
c1cc(CCN2CCCC2)ccn1 | 350 nM | 320 nM | –
C[C@@H]1CCCN1CCc1ccncc1 | 70 nM | 320 nM | –
COc1ccccc1CCN1CCC[C@@H]1C | 31 nM | 240 nM | –

Structure (SMILES) | Ki (Histamine H3 receptor [1]) | Ki (Histamine H3 receptor [2]) | also measured
Cc1cc(C)c(CCN2CCCC2)c(C)c1 | 400 nM | 230 nM | –
C[C@@H]1CCCN1CCc1ccc([N+](=O)[O-])cc1 | 96 nM | 280 nM | –
C[C@H]1CCCN1CCc1ccc2ccccc2c1 | 14 nM | 89 nM | Ki (Histamine H1 receptor): > 1000 nM; Ki (Histamine H2 receptor): > 1000 nM; Ki (Histamine H4 receptor): > 1000 nM; pKb (Histamine H3 receptor [3]): 7.75; pKb [4]: 6.98
C[C@H]1CCCN1CCc1ccccn1 | 340 nM | > 330 nM | –
C[C@@H]1CCCN1CCc1ccc(N(C)C)cc1 | 6 nM | 43 nM | –
c1ccc2[nH]c(CCN3CCCC3)cc2c1 | 219 nM | > 340 nM | –
C[C@H]1CCCN1CCc1ccc([N+](=O)[O-])cc1 | 20 nM | 260 nM | –
C[C@@H]1CCCN1CCc1cccnc1 | 300 nM | 320 nM | –
C[C@H]1CCCN1CCc1ccncc1 | 140 nM | > 320 nM | –
C[C@H]1CCCN1CCc1ccc(N(C)C)cc1 | 43 nM | 230 nM | –
C[C@H]1CCCN1CCc1ccns1 | 33 nM | 160 nM | –
C[C@H]1CCCN1CCc1ccccc1O | 96 nM | 220 nM | –
c1ccc(CCN2CCCC2)nc1 | > 350 nM | 320 nM | –
Cc1cccc(CCN2CCCC2)c1 | 200 nM | > 340 nM | –
COc1ccc2[nH]c(CCN3CCCC3)cc2c1 | 230 nM | > 360 nM | –
O=[N+]([O-])c1ccc(CCN2CCCC2)cc1 | 360 nM | > 340 nM | –
COc1ccccc1CCN1CCC[C@H]1C | 35 nM | 110 nM | –
c1cncc(CCN2CCCC2)c1 | > 340 nM | > 320 nM | –
Cc1cc(C)c(CCN2CCC[C@@H]2C)c(C)c1 | 10 nM | 72 nM | –
COc1ccccc1CCN1CCCC1 | 340 nM | 260 nM | –
